Results on two compounds are retold here after article PMC8927994 (iScience, 2022).

The subject of test [1] is SHP2 protein. The following applies: esophageal cancer KYSE520 cells; ref Wang et al., 2021; cited from earlier work.
Test [2] deals with SHP2 protein. The settings on record: acute myeloid leukemia MV4;11 cells; ref Wang et al., 2021; cited from earlier work.
The next test has as its target SHP1 (Homo sapiens, UniProt P29350). Description: SHP1 enzyme activity assay. The format is biochemical. The settings on record: read-out: IC50 SHP1, DiFMUP substrate. Put shortly:
(§1)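 In-house expressed recombinant enzyme, purified by gel filtration, at the same conditions as the SHP2 assay but without IRS1 activating peptide. Test compound at 0.001–100 μM is preincubated with enzyme for 30–60 min at 25°C. DiFMUP is then added for 30 min at 25°C, and the reaction is quenched with bpV(Phen). Fluorescence is read at ex 340/em 450 nm, and IC50 comes from the dose-response curve.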

The target of another test is T1, PTP1B (Homo sapiens, UniProt P18031).
T1 sequence (P18031 1-435): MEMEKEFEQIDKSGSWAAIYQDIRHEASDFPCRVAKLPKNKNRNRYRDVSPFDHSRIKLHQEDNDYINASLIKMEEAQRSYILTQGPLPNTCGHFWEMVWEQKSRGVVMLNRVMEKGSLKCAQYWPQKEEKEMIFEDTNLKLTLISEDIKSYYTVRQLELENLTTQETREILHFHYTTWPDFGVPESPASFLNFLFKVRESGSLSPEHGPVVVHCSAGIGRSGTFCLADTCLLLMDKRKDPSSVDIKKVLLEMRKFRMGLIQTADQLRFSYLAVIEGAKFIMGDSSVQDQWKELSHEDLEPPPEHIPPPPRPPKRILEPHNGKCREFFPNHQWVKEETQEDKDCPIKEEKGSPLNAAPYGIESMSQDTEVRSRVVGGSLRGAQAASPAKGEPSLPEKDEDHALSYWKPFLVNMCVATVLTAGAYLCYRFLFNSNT
Description: PTP1B enzyme activity assay. The following applies: read-out: IC50 PTP1B, DiFMUP substrate. The format is biochemical. Put shortly: as §1

The subject of test [3] is mouse peritoneal macrophages (PMs). Briefly: Imiquimod-induced inflammation in peritoneal macrophages. The format is cell-based.
In test [4] the test system is bone marrow-derived macrophages (BMDMs). Briefly: Imiquimod-induced inflammation in bone marrow-derived macrophages. The format is cell-based, mouse.
For test [5], the system named is imiquimod-induced psoriasis model mice. Briefly: IMQ-induced psoriasis-like mouse model. The format is in vivo.
Setting [6] is: 10 μM pretreated 3 h, 5 μM IMQ 1 h.

SMILES strings stand for the structures. Like-named read-outs stand apart in the source and are kept apart here. Some results are limits rather than exact numbers.

Chain of SHP1 (P29350 whole entry): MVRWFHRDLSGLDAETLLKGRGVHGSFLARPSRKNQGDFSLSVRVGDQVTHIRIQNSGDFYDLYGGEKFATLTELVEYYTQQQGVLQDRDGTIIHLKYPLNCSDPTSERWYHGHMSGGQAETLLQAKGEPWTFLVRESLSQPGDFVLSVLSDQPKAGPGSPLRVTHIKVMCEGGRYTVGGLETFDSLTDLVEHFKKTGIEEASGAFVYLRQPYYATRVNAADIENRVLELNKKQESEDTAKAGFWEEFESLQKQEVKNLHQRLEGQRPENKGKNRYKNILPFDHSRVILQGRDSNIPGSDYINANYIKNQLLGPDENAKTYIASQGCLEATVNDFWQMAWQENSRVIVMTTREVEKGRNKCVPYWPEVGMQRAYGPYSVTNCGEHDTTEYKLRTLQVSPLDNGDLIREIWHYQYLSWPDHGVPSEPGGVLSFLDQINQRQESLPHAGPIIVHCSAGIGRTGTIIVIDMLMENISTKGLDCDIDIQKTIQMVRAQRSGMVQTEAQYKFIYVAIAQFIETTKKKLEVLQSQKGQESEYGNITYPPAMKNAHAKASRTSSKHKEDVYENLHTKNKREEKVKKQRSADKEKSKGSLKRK

As to `Cc1ncsc1-c1ccc([C@H](C)NC(=O)[C@@H]2C[C@@H](O)CN2C(=O)[C@@H](NC(=O)CCCCCCCCN2CCN(C(=O)CCC(=O)Nc3cccc(Sc4ncc(N5CCC(C)(N)CC5)nc4N)c3Cl)CC2)C(C)(C)C)cc1` [SHP2-D26], the “reduction of SHP2 protein levels” value in the test on SHP2 protein [1] and in the test on SHP2 protein [2] was over 95% each time.

Consider `CC1(N)CCN(c2cnc(-c3cccc(Cl)c3Cl)c(N)n2)CC1` [SHP099], for which the IC50 at SHP1 and at PTP1B was over 100 µM throughout. For the same compound, the “phosphorylation levels of p-IKKα/β and p-p65 (western blot)” value in test [3] (setting [6]) and in test [4] (setting [6]) was “inhibited the phosphorylation levels” each time. The “gene expression levels of inflammatory factors Il23a, Il22, Il6, Tnfα, Il1b, Ptgs2 (qPCR)” value in test [3] (pretreated 3 h, 5 μM IMQ 6 h) was “significantly alleviated”; in test [4] (pretreated 3 h, 5 μM IMQ 6 h), “significantly alleviated”. For the same compound, in test [5], the “infiltration of inflammatory cells (HE staining of skin sections)” value is “significantly reduced”. Also, the “proliferation of epidermal cells (HE staining of skin sections)” value in test [5] was “effectively inhibit”.

The term IC50 denotes the concentration that gives 50% inhibition.
